From ChEMBL document CHEMBL5338759, “N-Phenyl-1-(phenylsulfonyl)-1H-1,2,4-triazol-3-amine as a New Class of HIV-1 Non-nucleoside Reverse Transcriptase Inhibitor” (J Med Chem, 2023)

Tests used:
[1] = test system: Human immunodeficiency virus 1; assay: Antiviral activity against HIV1 harboring A17 mutant infected in human TZM-bl cells; assay type: functional, organism-based; settings: Human immunodeficiency virus 1, TZM-bl
In short: (§1)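 TZM-bl cells (2x10⁵/mL) were infected with mutant virus in the presence of 15 µg/mL DEAE-dextran. A17 (IIIB variant) was grown in H9 cells; the other mutants were NL4-3-based plasmids transfected into 293T cells, then expanded in H9 cells. Compounds were tested at 0.05–500 nM (DMSO constant within an assay) for 48 hr at 37°C. Read-out was luciferase RLU from lysed cells, with at least 6 replicates over multiple days.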

[2] = test system: Human immunodeficiency virus 1; assay: Antiviral activity against HIV1 harboring Y181C mutant infected in human TZM-bl cells; assay type: functional, organism-based; settings: Human immunodeficiency virus 1, TZM-bl; in short: as §1
[3] = Subacute toxicity in BALB/c mouse assessed as effect on pancreas weight at 25 to 250 mg/kg, IG measured daily for 30 days; assay type: organism-based; settings: in vivo, po, 720 h, dose 25-250 mg/kg, time 30 day
[4] = AUC (0 to infinity) in BALB/c mouse plasma at 250 mg/kg, IG measured at 0.5 to 24 hrs by HPLC-MS analysis; assay type: ADME, organism-based; design: time 0.5-24 hrs, dose 250 mg/kg, route ig; settings: in vivo, po
In short: (§2)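 Mice averaging 20 g (24 animals) were fasted 1 h before and 1 h after dosing. They received 250 mg/kg as 0.5 ml suspension in 1% CMC, 0.05% Tween 80 by intragastric intubation. Blood and brain were taken after decapitation at 0.5, 1, 2, 3, 5, 8 and 24 h (3 per time point). Plasma was frozen at -20°C and brain at -120 °C. Quantification was by UPLC-HRMS (ESI+, EIC m/z 476.0691) against plasma-matrix standards. Parameters were derived by noncompartmental analysis; LLOQ 5 ng/ml, with values below it set to 2.5.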

[5] = Subacute toxicity in BALB/c mouse assessed as pathological change in heart at 25 to 250 mg/kg, IG measured daily for 30 days by H and E staining based histological analysis; assay type: organism-based; settings: in vivo, po, 720 h, dose 25-250 mg/kg, time 30 day
In short: (§3)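 Male Balb/C mice (17 per group) received 25 or 250 mg/kg intragastrically in 1% starch gel once daily for 30 days, against starch gel controls. Internal organs were examined macroscopically after the study. Sections were paraffin-embedded and stained with hematoxylin and eosin.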

[6] = Subacute toxicity in BALB/c mouse assessed as pathological change in stomach at 25 to 250 mg/kg, IG measured daily for 30 days by H and E staining based histological analysis; assay type: organism-based; settings: in vivo, po, 720 h, dose 25-250 mg/kg, time 30 day; in short: as §3
[7] = test system: Human immunodeficiency virus 1; assay: Antiviral activity against HIV1 harboring K103N mutant infected in human TZM-bl cells; assay type: functional, organism-based; settings: Human immunodeficiency virus 1, TZM-bl; in short: as §1
[8] = Selectivity ratio of IC50 for antiviral activity against wild type HIV1 IIIB infected in human TZM-bl cells to IC50 for antiviral activity against HIV1 harboring Y181C mutant infected in human TZM-bl cells; assay type: toxicity, cell-based; settings: human immunodeficiency virus 1
In short: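 TZM-bl cells (2x10⁵/mL) with 15 µg/mL DEAE-dextran were infected with HIV-1 IIIB, A17 (K103N/Y181C) IIIB variant, or NL4-3-based NNRTI-resistant mutants. Compound was present at 0.05–500 nM (DMSO held constant, 0.005% or 0.05%) for 48 hr at 37°C, 5% CO₂.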

[9] = Safety index, ratio of TC10 for neurotoxicity in mouse primary neurons assessed as loss of MAP-2 intensity to EC50 for antiviral activity against wild type HIV1 IIIB infected in human TZM-bl cells; assay type: toxicity, cell-based
In short: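 Primary neuronal cultures from cortex/hippocampus of E16 CD1 mouse embryos (>95% neurons). Cells were then methanol:acetic acid-fixed and MAP-2 stained, and intensity was image-quantified. S-index = TC10/(100×EC50 vs HIV-1 IIIB in TZM-bl).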

[10] = Cmax in BALB/c mouse brain at 250 mg/kg, IG measured at 0.5 to 24 hrs by HPLC-MS analysis; assay type: ADME, organism-based; design: time 0.5-24 hrs, dose 250 mg/kg, route ig; settings: po; in short: as §2
[11] = Subacute toxicity in BALB/c mouse assessed as reduction in platelets count at 25 to 250 mg/kg, IG measured daily for 30 days; assay type: organism-based; settings: in vivo, po, 720 h, dose 25-250 mg/kg, time 30 day
[12] = Selectivity index, ratio of CC50 for cytotoxicity against human TZM-bl cells assessed as reduction in cell viability by MTS assay to EC50 for antiviral activity against HIV1 harboring A17 mutant infected in human TZM-bl cells; assay type: toxicity, cell-based; settings: read-out: Ratio CC50/EC50
[13] = Subacute toxicity in BALB/c mouse assessed as effect on adrenal gland weight at 25 to 250 mg/kg, IG measured daily for 30 days; assay type: organism-based; settings: in vivo, po, 720 h, dose 25-250 mg/kg, time 30 day
[14] = Subacute toxicity in BALB/c mouse assessed as reduction in WBC count at 25 to 250 mg/kg, IG measured daily for 30 days; assay type: organism-based; settings: in vivo, po, 720 h, dose 25-250 mg/kg, time 30 day
[15] = Half life in BALB/c mouse plasma at 250 mg/kg, IG measured at 0.5 to 24 hrs by HPLC-MS analysis; assay type: ADME, organism-based; settings: in vivo, po, time 0.5-24 hrs; in short: as §2
[16] = AUC (0 to infinity) in BALB/c mouse brain at 250 mg/kg, IG measured at 0.5 to 24 hrs by HPLC-MS analysis; assay type: ADME, organism-based; design: time upper 24 hrs, time lower 0.5 hrs, dose 250 mg/kg, route ig; settings: po; in short: as §2
[17] = Subacute toxicity in BALB/c mouse assessed as pathological change in spleen at 25 to 250 mg/kg, IG measured daily for 30 days by H and E staining based histological analysis; assay type: organism-based; settings: in vivo, po, 720 h, dose 25-250 mg/kg, time 30 day; in short: as §3
[18] = Subacute toxicity in BALB/c mouse assessed as reduction in aminotransferases level at 25 to 250 mg/kg, IG measured daily for 30 days; assay type: organism-based; settings: in vivo, po, 720 h, dose 25-250 mg/kg, time 30 day
In short: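 Dosing was daily intragastric 25 or 250 mg/kg in 1% starch gel (0.2 ml/20 g) for 30 days in male Balb/C mice, 17 per group, with starch gel controls. After the final dose, mice were fasted for 2 h with water available, then bled. Serum was clotted for 30 min at room temperature and centrifuged at 3500 rpm. Total protein, urea, creatinine, AST, ALT and alkaline phosphatase were assayed and compared by Mann-Whitney with Holm-Šídák, p < 0.05.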

[19] = Metabolic stability in human liver microsome measured up to 60 mins presence of NADPH; assay type: ADME; settings: microsomes, 1 h
[20] = Tmax in BALB/c mouse brain at 250 mg/kg, IG measured at 0.5 to 24 hrs by HPLC-MS analysis; assay type: ADME, organism-based; settings: po, time 0.5-24 hrs; in short: as §2
[21] = Half life in BALB/c mouse brain at 250 mg/kg, IG measured at 0.5 to 24 hrs by HPLC-MS analysis; assay type: ADME, organism-based; settings: in vivo, po, time 0.5-24 hrs; in short: as §2
[22] = test system: TZM; assay: Cytotoxicity against human TZM-bl cells assessed as reduction in viability incubated for 48 hrs by CellTiter-Blue cell viability assay
[23] = test system: Human immunodeficiency virus 1; assay: Antiviral activity against HIV1 harboring L100I/K103N double mutant infected in human TZM-bl cells; assay type: functional, organism-based; settings: Human immunodeficiency virus 1, TZM-bl
[24] = target: Voltage-gated inwardly rectifying potassium channel KCNH2 (Homo sapiens, UniProt Q12809); assay: Inhibition of hERG by fluorescence polarization assay; assay type: toxicity
[25] = Subacute toxicity in BALB/c mouse assessed as pathological change in kidney at 25 to 250 mg/kg, IG measured daily for 30 days by H and E staining based histological analysis; assay type: organism-based; settings: in vivo, po, 720 h, dose 25-250 mg/kg, time 30 day; in short: as §3

Sequence of Voltage-gated inwardly rectifying potassium channel KCNH2 (Q12809 whole entry): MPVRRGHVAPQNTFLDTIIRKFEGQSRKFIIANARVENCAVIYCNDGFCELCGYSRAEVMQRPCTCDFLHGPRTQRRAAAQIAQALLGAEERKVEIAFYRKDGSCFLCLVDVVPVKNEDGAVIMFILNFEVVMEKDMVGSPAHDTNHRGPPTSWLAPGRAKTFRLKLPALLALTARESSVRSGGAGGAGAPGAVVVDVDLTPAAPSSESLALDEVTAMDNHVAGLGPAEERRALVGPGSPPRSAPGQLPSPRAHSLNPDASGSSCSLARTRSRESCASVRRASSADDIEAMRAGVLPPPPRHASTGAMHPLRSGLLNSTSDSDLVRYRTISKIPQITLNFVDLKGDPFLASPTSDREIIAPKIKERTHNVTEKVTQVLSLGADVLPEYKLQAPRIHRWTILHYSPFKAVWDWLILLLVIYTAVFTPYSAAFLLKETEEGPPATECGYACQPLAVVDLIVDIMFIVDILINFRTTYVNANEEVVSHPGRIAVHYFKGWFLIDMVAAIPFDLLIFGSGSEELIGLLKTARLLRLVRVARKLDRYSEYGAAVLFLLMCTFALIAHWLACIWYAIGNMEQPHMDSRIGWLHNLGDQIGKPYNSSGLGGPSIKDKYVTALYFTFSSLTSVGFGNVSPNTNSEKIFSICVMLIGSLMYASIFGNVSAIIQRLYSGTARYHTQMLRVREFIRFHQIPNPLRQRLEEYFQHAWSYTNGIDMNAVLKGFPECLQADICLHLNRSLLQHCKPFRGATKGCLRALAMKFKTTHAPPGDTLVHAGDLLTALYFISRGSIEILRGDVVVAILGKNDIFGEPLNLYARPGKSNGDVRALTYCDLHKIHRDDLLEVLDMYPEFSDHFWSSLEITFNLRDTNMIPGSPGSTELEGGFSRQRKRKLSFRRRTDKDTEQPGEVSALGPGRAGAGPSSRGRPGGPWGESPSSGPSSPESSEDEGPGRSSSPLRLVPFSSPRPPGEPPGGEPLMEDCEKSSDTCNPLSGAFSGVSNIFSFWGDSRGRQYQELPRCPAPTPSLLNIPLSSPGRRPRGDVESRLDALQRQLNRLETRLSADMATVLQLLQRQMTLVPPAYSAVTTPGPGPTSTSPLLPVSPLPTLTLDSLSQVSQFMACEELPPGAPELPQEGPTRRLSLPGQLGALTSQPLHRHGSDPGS

N#C/C=C/c1ccc2c(S(=O)(=O)n3nc(Nc4ccc(C#N)c(Cl)c4)nc3N)cccc2c1
EC50 [1]: 0.689 nM
IC50 [1]: 1.3 nM
IC50 [2]: 3.7 nM
Activity [3]: Non-Toxic
AUC [4]: 427.7 µg·h/mL
Activity [5]: Non-Toxic
Activity [6]: Non-Toxic
IC50 [7]: 5.9 nM
Ratio IC50 [8]: 16
Ratio [9]: Not Active
Cmax [10]: 40.3 ng/100 mg
Activity [11]: Non-Toxic
selectivity ratio [12]: 1200
Activity [13]: Non-Toxic
Activity [14]: Non-Toxic
t1/2 [15]: 7.7 h
AUC(0-inf) [16]: 184 µg·h/mL
Activity [17]: Non-Toxic
Activity [18]: Toxic
Stability [19]: Stable
Tmax [20]: 2 h
t1/2 [21]: 11.5 h
CC50 [22]: 4800 nM
IC50 [23]: 1050 nM
IC50 [24]: 11500 nM
Activity [25]: Non-Toxic
